Measured values reported in ChEMBL document CHEMBL5653630, “Activation of the p53-MDM4 regulatory axis defines the anti-tumour response to PRMT5 inhibition through its role in regulating cellular splicing” (Sci Rep, 2018).
One block for each compound: values may come before it. The source made the active and inactive calls. The rule behind the calls is not given here.

Key:
[1] = tested on: Z-138; assay: Induction of cell cycle arrest in human Z138 cells assessed as accumulation of cells at G1 phase cells incubated for 1 to 10 days by propidium iodide staining based flow cytometric analysis; assay type: functional; details: dose <= 1000.0 nM, time 1-10 day
[2] = tested on: MINO; assay: Induction of cell cycle arrest in human MINO cells assessed as increase in 2n cell population measured upto 5000 nM measured for 3 days by propidium iodide staining based flow cytometric analysis; assay type: functional; details: time 3.0 day
[3] = tested on: Maver1; assay: Induction of apoptosis in human MAVER-1 cells assessed as dead cells incubated for 6 days by annexin-V/FITC propidium iodide staining based flow cytometry analysis; assay type: functional, cell-based; details: dose <= 5000.0 nM, time 6.0 day
[4] = tested on: Z-138; assay: Antitumor activity against human Z138 cells xenografted in mouse at 25 to 50 mg/kg, po BID measured at 14 to 21 days; assay type: functional, organism-based; details: dose lower […], dose upper 50.0 mg/kg, time 14-21 day
[5] = tested on: Ramos; assay: Antiproliferative activity against human Ramos cells assessed as cell growth inhibition incubated for 10 days; assay type: functional; details: 240 h, time 10 day
[6] = tested on: BeWo; assay: Antiproliferative activity against human BeWo cells assessed as cell growth inhibition incubated for 10 days; assay type: functional; details: 240 h, time 10 day
Outline: (§1)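 Cells kept in RPMI-1640 with 10% FBS, 2 mM L-alanyl-L-glutamine and 1 mM Na pyruvate (or a special medium) at 37°C, 5% CO2. Compound added 24 h after seeding, 10 concentrations in 3.16-fold dilution, 0.1% DMSO final. Medium replaced and cells re-dosed at 168 h; 240 h incubation. Nuclei fixed, dye-stained and imaged. gIC50 = growth midway between untreated and time-zero cell counts, from a 4-parameter fit.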

[7] = tested on: LS-1034; assay: Antiproliferative activity against human LS1034 cells assessed as cell growth inhibition incubated for 10 days; assay type: functional; details: LS-1034, 240 h, time 10 day
[8] = tested on: DBTRG-05MG; assay: Antiproliferative activity against human DBTRG-05MG cells assessed as cell growth inhibition incubated for 10 days; assay type: functional; details: 240 h, time 10 day
Outline: (§2)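 Outsourced panel run in 384-well plates. Cells were grown in RPMI-1640/10% FBS or a special medium at 37°C, 5% CO2. Compound was added 24 h after seeding as a 10-point, 3.16-fold series in 0.1% DMSO. Medium was refreshed and cells re-dosed at 168 h, with a time-zero plate kept. At 240 h cells were fixed, nuclei stained and imaged. gIC50 is growth midway between untreated and time zero, from a 4-parameter fit.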

[9] = tested on: CCF-STTG1; assay: Antiproliferative activity against human CCF-STTG1 cells assessed as cell growth inhibition incubated for 10 days; assay type: functional; details: CCF-STTG1, 240 h, time 10 day; outline: as §1
[10] = tested on: U138-MG; assay: Antiproliferative activity against human U138-MG cells assessed as cell growth inhibition incubated for 10 days; assay type: functional; details: 240 h, time 10 day
[11] = tested on: G-402; assay: Antiproliferative activity against human G-402 cells assessed as cell growth inhibition incubated for 10 days; assay type: functional; details: G-402, 240 h, time 10 day; outline: as §2
[12] = tested on: A498; assay: Antiproliferative activity against human A498 cells assessed as cell growth inhibition incubated for 10 days; assay type: functional; details: A498, 240 h, time 10 day; outline: as §1
[13] = tested on: HuCCT-1; assay: Antiproliferative activity against human HuCCT-1 cells assessed as cell growth inhibition incubated for 10 days; assay type: functional; details: HuCCT-1, 240 h, time 10 day
Outline: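 Eurofins panel, 384-well. Cells kept in RPMI-1640 with 10% FBS, 2 mM L-alanyl-L-glutamine and 1 mM Na pyruvate, or in a special medium, at 37°C under 5% CO2. Compound added 24 h after seeding as 10 concentrations in 3.16-fold steps, 0.1% DMSO final. Medium replaced and compound re-dosed at 168 h. After 240 h, cells fixed and nuclei stained for imaging. gIC50 = growth midway between untreated cells and time-zero count.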

[14] = Antiproliferative activity against human HUH-6-clone5 cells assessed as cell growth inhibition incubated for 10 days; assay type: functional; details: HUH-6-clone5, 240 h, time 10 day; outline: as §2
[15] = tested on: Daoy; assay: Antiproliferative activity against human Daoy cells assessed as cell growth inhibition incubated for 10 days; assay type: functional; details: 240 h, time 10 day; outline: as §2
[16] = tested on: SK-MEL-1; assay: Antiproliferative activity against human SK-MEL-1 cells assessed as cell growth inhibition incubated for 10 days; assay type: functional; details: SK-MEL-1, 240 h, time 10 day
[17] = tested on: BPH-1; assay: Antiproliferative activity against human BPH-1 cells assessed as cell growth inhibition incubated for 10 days; assay type: functional; details: BPH-1, 240 h, time 10 day; outline: as §1
[18] = tested on: NCI-H460; assay: Antiproliferative activity against human NCI-H460 cells assessed as cell growth inhibition incubated for 10 days; assay type: functional; details: NCI-H460, 240 h, time 10 day
[19] = tested on: COR-L23; assay: Antiproliferative activity against human COR-L23 cells assessed as cell growth inhibition incubated for 10 days; assay type: functional; details: COR-L23, 240 h, time 10 day; outline: as §2
[20] = tested on: OVCAR-3; assay: Antiproliferative activity against human OVCAR-3 cells assessed as cell growth inhibition incubated for 10 days; assay type: functional; details: OVCAR-3, 240 h, time 10 day
[21] = tested on: ASPC1; assay: Antiproliferative activity against human ASPC1 cells assessed as cell growth inhibition incubated for 10 days; assay type: functional; details: ASPC1, 240 h, time 10 day; outline: as §1
[22] = tested on: Capan-2; assay: Antiproliferative activity against human Capan-2 cells assessed as cell growth inhibition incubated for 10 days; assay type: functional; details: Capan-2, 240 h, time 10 day; outline: as §2
[23] = tested on: HuP-T4; assay: Antiproliferative activity against human HuP-T4 cells assessed as cell growth inhibition incubated for 10 days; assay type: functional; details: HuP-T4, 240 h, time 10 day
Outline: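 Cells grown at 37°C under 5% CO2 in RPMI-1640 with 10% FBS, 2 mM L-alanyl-L-glutamine and 1 mM pyruvate (or a special medium), then seeded in 384-well plates. Compound was added 24 h later as a 10-point, 3.16-fold series in 0.1% DMSO final. Medium was replaced and cells re-dosed at 168 h; 240 h total. Nuclear-dye imaging gave cell counts, with a time-zero plate. gIC50 is growth halfway to time zero, from a 4-parameter fit.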

[24] = tested on: YAPC; assay: Antiproliferative activity against human YAPC cells assessed as cell growth inhibition incubated for 10 days; assay type: functional; details: 240 h, time 10 day
[25] = tested on: CWR22R; assay: Antiproliferative activity against human 22Rv1 cells assessed as cell growth inhibition incubated for 10 days; assay type: functional; details: 22Rv1, 240 h, time 10 day; outline: as §1
[26] = tested on: SAOS-2; assay: Antiproliferative activity against human SAOS-2 cells assessed as cell growth inhibition incubated for 10 days; assay type: functional; details: SAOS-2, 240 h, time 10 day
[27] = tested on: SW 962; assay: Antiproliferative activity against human SW 962 cells assessed as cell growth inhibition incubated for 10 days; assay type: functional; details: SW 962, 240 h, time 10 day
[28] = target: Protein arginine N-methyltransferase 5 (Homo sapiens) (UniProt O14744); assay: Inhibition of PRMT5 in human Z138 cells assessed as effect on KHSRP level by measuring fold change by LC-MS/MS analysis relative to control; assay type: cell-based
[29] = tested on: Z-138; assay: Induction of cell cycle arrest in human Z138 cells expressing full length MDM4 assessed as accumulation of cells at G1 phase at 500 nM incubated for 4 days; assay type: functional, cell-based; details: time 4.0 day
[30] = target: Protein arginine N-methyltransferase 5 (Homo sapiens) (UniProt O14744); assay: Inhibition of PRMT5 in p53 knockout human Z138 cells effect on p21 expression at 500 nM incubated for 3 to 11 days by Western blot analysis; assay type: cell-based; details: time 3-11 day
[31] = tested on: RCK8; assay: Antiproliferative activity against human RCK8 cells assessed as reduction in cell viability; assay type: functional, cell-based

Protein arginine N-methyltransferase 5 (Homo sapiens), sequence (O14744 whole entry): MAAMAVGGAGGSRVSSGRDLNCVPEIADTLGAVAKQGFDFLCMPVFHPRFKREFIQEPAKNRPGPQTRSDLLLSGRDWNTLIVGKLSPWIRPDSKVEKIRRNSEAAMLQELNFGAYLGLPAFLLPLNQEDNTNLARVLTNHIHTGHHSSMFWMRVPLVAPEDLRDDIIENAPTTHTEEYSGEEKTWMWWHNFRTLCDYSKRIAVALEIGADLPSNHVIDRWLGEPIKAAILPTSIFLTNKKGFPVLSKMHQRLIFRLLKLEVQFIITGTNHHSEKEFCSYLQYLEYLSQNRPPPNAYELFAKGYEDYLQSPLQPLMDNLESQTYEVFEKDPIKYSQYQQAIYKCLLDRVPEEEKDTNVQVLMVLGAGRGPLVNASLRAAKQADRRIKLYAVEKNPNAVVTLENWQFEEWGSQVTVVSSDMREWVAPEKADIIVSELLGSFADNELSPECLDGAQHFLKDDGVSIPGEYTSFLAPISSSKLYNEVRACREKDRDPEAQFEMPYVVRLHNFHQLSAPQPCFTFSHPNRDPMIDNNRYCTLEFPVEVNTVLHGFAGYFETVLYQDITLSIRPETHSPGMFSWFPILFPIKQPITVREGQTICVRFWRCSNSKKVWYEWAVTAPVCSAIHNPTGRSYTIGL

Structure (SMILES): CC(=O)N1CCC(Nc2cc(C(=O)NC[C@H](O)CN3CCc4ccccc4C3)ncn2)CC1 [PEMRAMETOSTAT]
Activity [1]: Dose-Dependent Effect | Activity [2]: inactive | Activity [3]: Dose-Dependent Effect | Activity [4]: inactive

GI50 [5]: 0.546 µM | GI50 [16]: 0.0387 µM | GI50 [18]: 0.224 µM | GI50 [20]: 0.0514 µM | GI50 [21]: 0.302 µM | fold change (FC) [28]: -7.8 | inhibition [30]: inactive
Structure (SMILES): O=C(NC[C@H](O)CN1CCc2ccccc2C1)c1ccnc(NC2CCC2)c1
GI50 [6]: 1.09 µM | GI50 [7]: 0.172 µM | GI50 [8]: 0.156 µM | GI50 [9]: 0.115 µM | GI50 [10]: 0.0433 µM | GI50 [11]: 0.0997 µM | GI50 [12]: 0.0507 µM | GI50 [13]: 0.225 µM | GI50 [14]: 0.361 µM | GI50 [15]: 0.27 µM | GI50 [17]: 0.718 µM | GI50 [19]: 0.147 µM | GI50 [22]: 0.0697 µM | GI50 [23]: 0.0849 µM | GI50 [24]: 0.168 µM | GI50 [25]: 2.48 µM | GI50 [26]: 0.0482 µM | GI50 [27]: 0.203 µM | Activity [29]: Active | Activity [31]: Active
